Laboratory results reported in PMC8585696 (Immunity, 2021).

Experiments:
C57BL/6 mice [1] = test: BALF inflammatory cell counts; type: in vivo, mouse; conditions: C. albicans intranasal, inhibitor 10 or 20 μg/kg i.p., Figure 2I
C57BL/6 mice [2] = test: cytokines from lung by ELISA; type: in vivo, mouse
Method in brief: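 C57BL/6 mice received 1 × 10^5 viable C. albicans intranasally every other day for 8 challenges. Fungal cells were thawed (>95% viable), washed and suspended in normal saline. Dkk-1 inhibitor (10 or 20 μg/kg) or recombinant mouse Dkk-1 (5 μg/kg) was given i.p. at each challenge. Lungs were taken 24 h after the last challenge, and cytokines in lung homogenate supernatants were measured by ELISA (TMB, 450 nm).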

C. albicans = test: lung fungal burden; type: in vivo
Method in brief: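 Whole-lung C. albicans CFU was counted in C57BL/6 mice 24 h after the last of 8 intranasal challenges (1 × 10^5 viable cells in saline, every other day). Dkk-1 inhibitor or recombinant mouse Dkk-1 (5 μg/kg) was given i.p. together with each challenge.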

Dkk-1 = conditions: ref Chae et al., 2016; cited from earlier work
GP1bα [3] = conditions: through the A1 domain; ref Azuma et al., 1991; cited from earlier work
GP1bα [4] = test: GP1bα pulldown from human platelet lysates; type: binding; conditions: 60 μg biotinylated bait, 1 h, 4°C, western blot; Figure 4E
[5] = system: human platelets (platelet-rich plasma); test: platelet aggregation assay; type: cell-based; conditions: collagen 2.5 μg/mL or increasing candidalysin, 5 min, Figure S4G
C57BL/6 mice [6] = test: airway hyperresponsiveness; type: in vivo, mouse; conditions: ece1Δ/Δ C. albicans intranasal; Dkk-1 5 μg/kg i.p.; Figure 3B
[7] = system: GATA3^+ Th2 and RORγt^+ Th17 cells; test: lung T cell quantitation by flow cytometry; type: in vivo, mouse; conditions: ece1Δ/Δ C. albicans intranasal; Dkk-1 5 μg/kg i.p.; Figures 3F, 3G
Method in brief: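 Mice were challenged with C. albicans (1 × 10^5 viable cells) intranasally every other day ×8, with recombinant mouse Dkk-1 (5 μg/kg i.p.) at each challenge, and analyzed 24 h after the final challenge. Erythrocytes in total lung cells were lysed with ACK. Cells were stained for live/dead, CD45, CD3 and CD4, split into 3 groups, fixed and permeabilized, then stained for T-bet, GATA3 or RORγt. Results are given as percentages and absolute counts.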

C57BL/6 mice [8] = test: allergic airway disease overall; type: in vivo, mouse; conditions: intraperitoneal route, no fungus; data not shown

NCC1CCN(c2nccc(-c3ccc4ccccc4c3)n2)CC1 [WAY 262611]
BALF eosinophilia under Dkk-1 inhibitor (C57BL/6 mice [1]): most notably reducing BALF eosinophilia
BALF inflammatory cell recruitment under Dkk-1 inhibitor (C57BL/6 mice [1]; dose-dependent): progressively reduced
secretion of IL-17 from whole lung under Dkk-1 inhibitor (C57BL/6 mice [2]; C. albicans intranasal, inhibitor 10 or 20 μg/kg i.p., Figure 2J): inhibited secretion of IL-17
secretion of IL-1β, IL-6 and TNF under Dkk-1 inhibitor (C57BL/6 mice [2]; C. albicans intranasal, inhibitor 10 or 20 μg/kg i.p., Figure 2K): not significantly affected
lung fungal burden under Dkk-1 inhibitor (C. albicans; C. albicans intranasal, inhibitor i.p., Figure 2N): markedly elevated lung fungal burdens
block of Dkk-1 in vivo (Dkk-1): previously shown to block this peptide in vivo

VWF A1A2A3 tridomain: recombinant human VWF A1, A2, A3 domains (Q1238-G1874) expressed in HEK293
binding of VWF fragment to GP1bα (GP1bα [3]): binds GP1bα through the A1 domain

IFKIIISKIQIVMGLNGIPIKVAGSQNIGMI [scrambled control (SC) peptide]
association with GP1bα from human platelet lysates (GP1bα [4]): but not its scrambled control peptide

collagen
platelet aggregation in vitro [5]: in marked contrast to the activating GPIIb/IIIa ligand collagen

B1: Dkk-1: recombinant mouse Dkk-1 (5897-DK-010, R&D systems), Wnt pathway antagonist (protein, UniProt O54908 32-272, looked up)
Dickkopf-related protein 1: TLNSVLINSNAIKNLPPPLGGAGGQPGSAVSVAPGVLYEGGNKYQTLDNYQPYPCAEDEECGSDEYCSSPSRGAAGVGGVQICLACRKRRKRCMRHAMCCPGNYCKNGICMPSDHSHFPRGEIEESIIENLGNDHNAAAGDGYPRRTTLTSKIYHTKGQEGSVCLRSSDCAAGLCCARHFWSKICKPVLKEGQVCTKHKRKGSHGLEIFQRCYCGEGLACRIQKDHHQASNSSRLHTCQRH
airway hyperresponsiveness with exogenous Dkk-1 (C57BL/6 mice [6]): significantly enhanced airway hyperresponsiveness
secretion of lung Th2 cytokines, especially IL-4, and IL-17 with exogenous Dkk-1 (C57BL/6 mice [2]; ece1Δ/Δ C. albicans intranasal, Dkk-1 5 μg/kg i.p., Figure 3D): markedly enhanced
secretion of innate pro-inflammatory cytokines with exogenous Dkk-1 (C57BL/6 mice [2]; ece1Δ/Δ C. albicans intranasal, Dkk-1 5 μg/kg i.p., Figure 3E): did not influence the secretion of innate pro-inflammatory cytokines
recruitment to lung of GATA3^+ Th2 and RORγt^+ Th17 cells with exogenous Dkk-1 [7]: markedly increase recruitment to lung
fungal lung burden with exogenous Dkk-1 (C. albicans; ece1Δ/Δ C. albicans intranasal, Dkk-1 5 μg/kg i.p., Figure 3H): significantly reduced
indices of allergic airway disease, Dkk-1 alone (C57BL/6 mice [8]): no effect on any index of allergic airway disease
